The source of these data is ChEMBL document CHEMBL3826964, “Structure-based design and synthesis of triazole-based macrocyclic inhibitors of norovirus protease: Structural, biochemical, spectroscopic, and antiviral studies” (Eur J Med Chem, 2016).

One series has as its system Norovirus. As to the kind of experiment: Antiviral activity against HG23 cells harboring Norovirus replicon assessed as decrease in viral RNA level measured after 48 hrs by qRT-PCR analysis. Format: functional, cell-based. To be noted: HG23, 48 h. In short, it runs like this: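 One-day-old HG23 cells (Norwalk virus replicon-bearing) exposed to 1.0–100 μM compound for 48 h; total RNA extracted and norovirus RNA quantified by qRT-PCR, normalized to β-actin. Percent reduction versus mock-treated cells used to calculate EC50; at least two independent experiments.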

Series [1] can be described thus: Cytotoxicity against human HG23 cells after 72 hrs by CytoTox-96 non-radioactive cytotoxicity assay. Format: cell-based. Conditions: hg23, 72 h.

As to `O=C[C@@H]1CCC(=O)NCCCCCCn2cc(nn2)C[C@H](NC(=O)OCc2ccccc2)C(=O)N[C@@H](Cc2ccccc2)C(=O)N1`, the EC50 in the series on Norovirus turned out to be 29.5 µM. Further, the CC50 in series [1] is > 100 µM.

Turning to `O=C[C@@H]1CCC(=O)NCCCCCn2cc(nn2)C[C@H](NC(=O)OCc2ccccc2)C(=O)N[C@@H](CC2CCCCC2)C(=O)N1`, in the series with Norovirus, the EC50 stood at 3.8 µM. The CC50 in series [1] is > 100 µM. The like results for `CC(C)C[C@@H]1NC(=O)[C@@H](NC(=O)OCc2ccccc2)Cc2cn(nn2)CCCCNC(=O)CC[C@@H](C=O)NC1=O` were, in that order, 46.3 µM and > 100 µM. On to `CC(C)C[C@@H]1NC(=O)[C@@H](NC(=O)OCc2ccccc2)CCCn2cc(nn2)CNC(=O)CC[C@@H](C=O)NC1=O`, for which, in the series on Norovirus, the concentration for a half-maximal effect (EC50) turned out to be 8.5 µM.

As for `CC(C)C[C@@H]1NC(=O)[C@@H](NC(=O)OCc2ccccc2)Cc2cn(nn2)CCNC(=O)CC[C@@H](C=O)NC1=O`, the EC50 in the series on Norovirus is 53.2 µM. Also, in series [1], the CC50 is > 100 µM. As to `CC(C)C[C@@H]1NC(=O)[C@@H](NC(=O)OCc2ccccc2)Cc2cn(nn2)CCCCCCNC(=O)CC[C@@H](C=O)NC1=O`, in the series with Norovirus, the EC50 came out at 42.1 µM. Moreover, the CC50 in series [1] is > 100 µM. The like results for `CC(C)C[C@@H]1NC(=O)[C@@H](NC(=O)OCc2ccccc2)Cc2cn(nn2)CCCCCNC(=O)CC[C@@H](C=O)NC1=O` were, in that order, 6.2 µM and > 100 µM. Regarding `CC(C)C[C@@H]1NC(=O)[C@@H](NC(=O)OCc2ccccc2)Cc2cn(nn2)CCCNC(=O)CC[C@@H](C=O)NC1=O`, the EC50 in the series on Norovirus came to 81.5 µM. Moreover, in series [1], the CC50 is > 100 µM. The like results for `O=C[C@@H]1CCC(=O)NCCCn2cc(nn2)C[C@H](NC(=O)OCc2ccccc2)C(=O)N[C@@H](CC2CCCCC2)C(=O)N1` were, in that order, 16.1 µM and > 100 µM. The like results for `O=C[C@@H]1CCC(=O)NCCCCCCn2cc(nn2)C[C@H](NC(=O)OCc2ccccc2)C(=O)N[C@@H](CC2CCCCC2)C(=O)N1` were, in that order, 88.3 µM and > 100 µM. In the same order, the values of `O=C[C@@H]1CCC(=O)NCCn2cc(nn2)C[C@H](NC(=O)OCc2ccccc2)C(=O)N[C@@H](CC2CCCCC2)C(=O)N1` are 25.5 µM and > 100 µM. Regarding `O=C[C@@H]1CCC(=O)NCCCCn2cc(nn2)C[C@H](NC(=O)OCc2ccccc2)C(=O)N[C@@H](CC2CCCCC2)C(=O)N1`, the EC50 in the series on Norovirus came out at 30.5 µM. Moreover, the CC50 in series [1] was > 100 µM.
